# Data from ChEMBL document CHEMBL4152376, “Optimization of 8-Hydroxyquinolines as Inhibitors of Catechol O-Methyltransferase” (J Med Chem, 2018).
# Tests used:
# [1] = Drug level in CSF of Sprague-Dawley rat at 15 mg/kg, ip after 4 hrs by ES-UPLC analysis; format: ADME, organism-based, Cerebrospinal fluid; conditions: in vivo, BLD = below limit of detection
# [2] = Unbound plasma concentration in Sprague-Dawley rat 15 mg/kg, ip after 4 hrs by ES-UPLC analysis; format: ADME, organism-based; conditions: in vivo
# [3] = Unbound drug level in brain of Sprague-Dawley rat at 15 mg/kg, ip after 4 hrs by ES-UPLC analysis; format: ADME, organism-based; conditions: in vivo, BLD = below limit of detection
# [4] = Plasma concentration C57BL/6J mouse at 10 mg/kg, ip measured at 1 hr post dose; format: ADME, organism-based
# Procedure, shortened: (§1)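 Male C57BL/6J mice (8 weeks), single ip injection of 10 mg/kg suspended in 0.1% Tween80/0.1% antifoam/1% methylcellulose at 10 mL/kg. Two mice per timepoint; at 1 h, plasma separated at 4 °C and brain homogenized in 4 volumes PBS pH 7.4. Total brain and plasma levels measured.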
# [5] = target: T1, Catechol O-methyltransferase (Homo sapiens, UniProt P21964); test: Inhibition of c-terminal hexa-His tagged human MB-COMT expressed in HEK293 cell membrane homogenate using norepinephrine as substrate after 1 hr in presence of SAM by MTase glo methyltransferase assay
# T1 sequence (P21964 whole entry): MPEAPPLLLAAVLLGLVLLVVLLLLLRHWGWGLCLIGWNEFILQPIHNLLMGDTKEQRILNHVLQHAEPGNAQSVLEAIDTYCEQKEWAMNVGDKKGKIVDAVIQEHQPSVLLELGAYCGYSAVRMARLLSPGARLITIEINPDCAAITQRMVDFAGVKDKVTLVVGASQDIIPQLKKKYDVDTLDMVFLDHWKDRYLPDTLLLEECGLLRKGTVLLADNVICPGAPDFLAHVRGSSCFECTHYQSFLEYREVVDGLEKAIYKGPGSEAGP
# Procedure, shortened: (§2)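 Membrane homogenate of HEK293 cells expressing C-terminal His6 MB-COMT (human about 7 ng, rat about 4 ng per well, protein by Bradford […]). 20 µM SAM and 7 µM norepinephrine in 50 mM Tris, 5–10 mM MgCl2, 2.5 mM DTT, pH 6.9, final DMSO 1.5%. 1 h at 37 °C, then MTase-Glo luminescence. […] 4-parameter IC50 fit; triplicate points, three experiments.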
# [6] = Fraction unbound in rat brain by equilibrium dialysis; format: ADME, tissue-based
# Procedure, shortened: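 Percent free drug in rat brain tissue, measured by equilibrium dialysis.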
# [7] = Clearance in rat hepatocytes assessed as per million cells; format: ADME, cell-based, Hepatocyte; conditions: read-out: CLH
# [8] = target: T1, Catechol O-methyltransferase; test: Inhibition of c-terminal hexa-His tagged human S-COMT expressed in HEK293-6E cell membrane homogenate using 7,8-dihydroxy-4-methylcoumarin as substrate after 1 hr in presence of SAM by MTase glo methyltransferase assay
# Procedure, shortened: (§3)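 His6-tagged S-COMT (human or rat), expressed in 293-6E cells and purified by Ni-NTA and size exclusion, 1 ng per well. 20 µM SAM and 10 µM 7,8-dihydroxy-4-methylcoumarin in pH 6.9 Tris/MgCl2/DTT buffer, 1.5% DMSO. 1 h at 37 °C, then MTase-Glo luminescence read against a SAH standard curve. […] 4-parameter IC50; triplicate wells, three runs.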
# [9] = Fraction unbound in mouse plasma by equilibrium dialysis; format: ADME, cell-free
# Procedure, shortened: (§4)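 Percent free drug in mouse or rat plasma, measured by equilibrium dialysis.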
# [10] = Drug uptake in brain of C57BL/6J mouse at 10 mg/kg, ip measured at 1 hr post dose; format: ADME, organism-based; conditions: C57BL/6J, brain, read-out: Drug uptake; procedure, shortened: as §1
# [11] = Protein binding in CSF of Sprague-Dawley rat at 2 uM by equilibrium dialysis; format: ADME, tissue-based, Cerebrospinal fluid; conditions: read-out: PB (converted)
# Procedure, shortened: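 Binding in pooled rat CSF measured by equilibrium dialysis at 2 µM test concentration.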
# [12] = Ratio of unbound drug level in CSF of Sprague-Dawley rat to unbound plasma concentration in Sprague-Dawley rat at 10 mg/kg, po after 4 hrs by ES-UPLC analysis; format: ADME, organism-based; conditions: CSF and plasma
# Procedure, shortened: (§5)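 Sprague Dawley rats given 10 mg/kg po; CSF, plasma and brain collected at 4 h. Drug measured in CSF; free plasma and brain levels computed from total levels using plasma protein and brain tissue binding fractions. Free CSF derived from CSF binding by equilibrium dialysis with pooled rat CSF. Ratios taken from these values.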
# [13] = Half life in rat at 1 mg/kg, iv or 3/10 mg/kg, po; format: ADME, organism-based; conditions: in vivo
# Procedure, shortened: (§6)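 Rat pharmacokinetics after a 1 mpk iv dose (n=3) and a 3 or 10 mpk oral dose (n=3).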
# [14] = Efflux ratio of permeability in MDCK cells; format: ADME, cell-based, Canis lupus familiaris; conditions: dog
# Procedure, shortened: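 Efflux ratio taken as […] transport across P-glycoprotein-expressing MDCK cells.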
# [15] = Inhibition of P-glycoprotein (unknown origin); conditions: human
# [16] = Fraction unbound in rat plasma by equilibrium dialysis; format: ADME, cell-free; procedure, shortened: as §4
# [17] = target: T2, Catechol O-methyltransferase (Rattus norvegicus, UniProt P22734); test: Inhibition of c-terminal hexa-His tagged rat S-COMT expressed in HEK293-6E cell membrane homogenate using 7,8-dihydroxy-4-methylcoumarin as substrate after 1 hr in presence of SAM by MTase glo methyltransferase assay; procedure, shortened: as §3
# T2 sequence (P22734 whole entry): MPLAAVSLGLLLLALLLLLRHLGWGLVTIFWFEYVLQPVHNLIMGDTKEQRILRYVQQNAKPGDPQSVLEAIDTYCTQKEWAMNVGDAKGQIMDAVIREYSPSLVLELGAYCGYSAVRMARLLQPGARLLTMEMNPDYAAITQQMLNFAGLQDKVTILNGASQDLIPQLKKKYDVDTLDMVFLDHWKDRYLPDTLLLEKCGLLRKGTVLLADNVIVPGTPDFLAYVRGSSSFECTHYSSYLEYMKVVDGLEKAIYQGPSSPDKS
# [18] = Substrate activity at P-glycoprotein (unknown origin); format: ADME; conditions: human
# Rattus norvegicus [19] = test: Oral bioavailability in rat at 3/10 mg/kg; format: ADME, organism-based; conditions: in vivo; procedure, shortened: as §6
# [20] = Ratio of drug level in CSF of Sprague-Dawley rat to unbound brain concentration in Sprague-Dawley rat at 10 mg/kg, po after 4 hrs by ES-UPLC analysis; format: ADME, organism-based; conditions: in vivo; procedure, shortened: as §5
# [21] = Unbound drug level in brain of Sprague-Dawley rat at 10 mg/kg, po after 4 hrs by ES-UPLC analysis; format: ADME, organism-based; conditions: in vivo; procedure, shortened: as §5
# [22] = target: ATP-binding cassette sub-family C member 2 (Homo sapiens, UniProt Q92887); test: Inhibition of MRP2 (unknown origin)
# [23] = Drug level in CSF of Sprague-Dawley rat at 10 mg/kg, po after 4 hrs by ES-UPLC analysis; format: ADME, organism-based, Cerebrospinal fluid; conditions: read-out: Drug uptake; procedure, shortened: as §5
# [24] = target: T3, Broad substrate specificity ATP-binding cassette transporter ABCG2 (Homo sapiens, UniProt Q9UNQ0); test: Inhibition of BCRP (unknown origin); format: ADME
# T3 sequence (Q9UNQ0 whole entry): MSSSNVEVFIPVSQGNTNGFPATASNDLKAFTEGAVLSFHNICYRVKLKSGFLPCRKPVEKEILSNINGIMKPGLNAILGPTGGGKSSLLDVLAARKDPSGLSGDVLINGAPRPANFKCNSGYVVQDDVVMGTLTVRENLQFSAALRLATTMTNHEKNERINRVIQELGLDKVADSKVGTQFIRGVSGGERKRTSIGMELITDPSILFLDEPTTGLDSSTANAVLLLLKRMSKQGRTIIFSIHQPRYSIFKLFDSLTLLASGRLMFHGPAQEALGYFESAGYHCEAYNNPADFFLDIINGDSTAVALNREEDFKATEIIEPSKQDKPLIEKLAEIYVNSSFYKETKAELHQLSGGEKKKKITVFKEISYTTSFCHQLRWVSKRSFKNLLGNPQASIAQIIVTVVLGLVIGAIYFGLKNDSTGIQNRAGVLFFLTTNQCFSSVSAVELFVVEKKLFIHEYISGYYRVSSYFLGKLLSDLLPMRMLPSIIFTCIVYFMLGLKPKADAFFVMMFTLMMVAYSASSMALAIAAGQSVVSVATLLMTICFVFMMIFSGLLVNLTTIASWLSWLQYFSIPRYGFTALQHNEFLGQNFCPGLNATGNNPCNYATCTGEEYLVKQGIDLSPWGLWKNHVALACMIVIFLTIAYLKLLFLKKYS
# [25] = Ratio of drug level in CSF of Sprague-Dawley rat to unbound plasma concentration in Sprague-Dawley rat at 10 mg/kg, po after 4 hrs by ES-UPLC analysis; format: ADME, organism-based; conditions: in vivo; procedure, shortened: as §5
# [26] = target: T2, Catechol O-methyltransferase; test: Inhibition of c-terminal hexa-His tagged rat MB-COMT expressed in HEK293 cell membrane homogenate using norepinephrine as substrate after 1 hr in presence of SAM by MTase glo methyltransferase assay; procedure, shortened: as §2
# Rattus norvegicus [27] = test: In vivo inhibition of COMT in Sprague-Dawley rat assessed as HVA levels in CSF at 10 mg/kg, po measured at 4 hrs post dose by LC-MS analysis relative to control; format: functional; set-up: scale not given: the % may be the effect or the level left
# Procedure, shortened: (§7)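 Male Sprague Dawley rats (176–200 g on arrival) dosed orally at 10 mg/kg in Tween80/antifoam/methylcellulose suspension, 10 mL/kg, vehicle group as control (n=5–10). At 4 h under isoflurane, CSF drawn from cisterna magna. HVA and DOPAC quantified by LC-MS against standards in 0.01 M perchloric acid/aCSF with d5 internal standards. Reported as % of vehicle.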
# Rattus norvegicus [28] = test: In vivo inhibition of COMT in Sprague-Dawley rat assessed as DOPAC levels in CSF at 10 mg/kg, po measured at 4 hrs post dose by LC-MS analysis relative to control; format: functional; procedure, shortened: as §7
# Rattus norvegicus [29] = test: Volume of distribution at steady state in rat at 1 mg/kg, iv or 3/10 mg/kg, po; format: ADME, organism-based; conditions: in vivo; procedure, shortened: as §6
# [30] = Unbound plasma concentration in Sprague-Dawley rat 10 mg/kg, po after 4 hrs by ES-UPLC analysis; format: ADME, organism-based; conditions: in vivo; procedure, shortened: as §5
# Sequence of ATP-binding cassette sub-family C member 2 (Q92887 whole entry): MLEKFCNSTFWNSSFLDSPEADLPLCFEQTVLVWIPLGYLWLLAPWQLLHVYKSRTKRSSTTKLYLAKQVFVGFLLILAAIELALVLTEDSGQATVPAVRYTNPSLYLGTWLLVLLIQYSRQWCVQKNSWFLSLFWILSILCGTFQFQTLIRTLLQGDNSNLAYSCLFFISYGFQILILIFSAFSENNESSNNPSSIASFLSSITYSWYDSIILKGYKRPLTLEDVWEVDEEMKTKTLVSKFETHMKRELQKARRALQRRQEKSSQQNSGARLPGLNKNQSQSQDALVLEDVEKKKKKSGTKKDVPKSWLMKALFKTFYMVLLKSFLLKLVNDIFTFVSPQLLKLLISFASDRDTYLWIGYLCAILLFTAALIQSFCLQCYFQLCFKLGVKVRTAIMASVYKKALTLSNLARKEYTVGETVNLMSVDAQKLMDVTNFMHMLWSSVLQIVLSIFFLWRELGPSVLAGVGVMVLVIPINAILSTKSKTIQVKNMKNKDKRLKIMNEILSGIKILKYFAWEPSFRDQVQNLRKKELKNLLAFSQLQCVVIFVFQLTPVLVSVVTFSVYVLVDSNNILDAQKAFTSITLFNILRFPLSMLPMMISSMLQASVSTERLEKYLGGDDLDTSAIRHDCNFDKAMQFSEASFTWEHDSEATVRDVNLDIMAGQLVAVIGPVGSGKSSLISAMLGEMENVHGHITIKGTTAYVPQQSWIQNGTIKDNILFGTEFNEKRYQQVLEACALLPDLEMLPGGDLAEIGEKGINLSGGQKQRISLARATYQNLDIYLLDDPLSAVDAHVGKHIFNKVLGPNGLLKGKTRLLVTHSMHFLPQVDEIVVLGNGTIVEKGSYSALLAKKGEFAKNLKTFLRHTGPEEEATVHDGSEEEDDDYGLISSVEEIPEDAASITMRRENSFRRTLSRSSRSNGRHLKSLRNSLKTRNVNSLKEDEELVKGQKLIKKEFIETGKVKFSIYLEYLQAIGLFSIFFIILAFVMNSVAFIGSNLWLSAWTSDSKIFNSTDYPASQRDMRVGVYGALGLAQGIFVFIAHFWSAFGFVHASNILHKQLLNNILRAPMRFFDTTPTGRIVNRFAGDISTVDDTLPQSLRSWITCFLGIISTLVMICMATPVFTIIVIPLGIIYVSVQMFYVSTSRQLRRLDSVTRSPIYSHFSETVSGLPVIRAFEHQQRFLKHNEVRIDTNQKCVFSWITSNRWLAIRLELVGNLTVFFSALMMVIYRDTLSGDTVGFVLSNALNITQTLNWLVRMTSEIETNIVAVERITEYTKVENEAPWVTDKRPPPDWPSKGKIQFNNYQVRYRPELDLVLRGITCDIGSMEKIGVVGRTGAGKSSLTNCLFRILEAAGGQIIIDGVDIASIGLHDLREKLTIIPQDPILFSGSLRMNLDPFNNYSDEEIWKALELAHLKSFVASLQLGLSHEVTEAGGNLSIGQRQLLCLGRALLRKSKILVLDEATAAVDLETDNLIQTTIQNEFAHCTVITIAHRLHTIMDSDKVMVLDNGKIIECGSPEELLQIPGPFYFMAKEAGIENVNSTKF
structure (smiles),measurement,setting,value
Cc1ccc(C(=O)c2cc(O)c(O)c([N+](=O)[O-])c2)cc1 [TOLCAPONE],Drug uptake,[1],Bld
same,Cp(f),[2],35 nM
same,Drug uptake(free),[3],Bld
O=S(=O)(c1ccc(O)c2ncccc12)N1CCCC1Cc1ccccc1 (stereo not given),concentration at 1 h,[4],235 ng/mL
same,IC50,[5],2 nM
same,fraction unbound,[6],0.5
same,hepatocyte CLint,[7],228 µL/min/1e6 cells
same,IC50,[8],2000 nM
same,Fu,[9],0.5
same,concentration at 1 h,[10],109 ng/g
O=S(=O)(c1cc(F)c(O)c2ncccc12)N1CCCC1,fraction unbound at 2 µM,[11],0.49
same,Kp uu at 4 h,[12],3.3
same,half-life,[13],2.8 h
same,efflux ratio,[14],1.2
same,inhibition (INH),[15],Not Active
same,Fu,[16],0.6
same,IC50,[17],3980 nM
same,Activity,[18],Not Active
same,concentration at 1 h,[4],1820 ng/mL
same,IC50,[5],3.98 nM
same,hepatocyte CLint,[7],21 µL/min/1e6 cells
same,F,Rattus norvegicus [19],73%
same,Ratio,[20],4.4
same,IC50,[8],1580 nM
same,Drug uptake(free),[21],35 nM
same,inhibition (INH),[22],Not Active
same,concentration at 4 h,[23],157 nM
same,inhibition (INH),[24],Not Active
same,Ratio,[25],6.8
same,IC50,[26],< 1 nM
same,Activity,Rattus norvegicus [27],72%
same,CSF DOPAC level (% of vehicle),Rattus norvegicus [28],140%
same,concentration at 1 h,[10],110 ng/g
same,Vdss,Rattus norvegicus [29],2.2 L/kg
same,Cp(f),[30],23 nM
